Measurements from ChEMBL document CHEMBL4190330, “Discovery of Potent and Selective A2A Antagonists with Efficacy in Animal Models of Parkinson's Disease and Depression” (ACS Med Chem Lett, 2017).

Columns and labels:
[1] = Ratio of AUC (0 to 4 hrs) in Wistar rat brain to plasma at 3 mg/kg, iv by LC-MS/MS analysis; type: ADME, organism-based; details: read-out: Ratio AUC
[2] = biological target: T1, Adenosine receptor A2b (Homo sapiens) (UniProt P29275); test: Antagonist activity at human A2B receptor expressed in HEK293 cell membranes assessed as inhibition of NECA-induced cAMP level at 10 uM pretreated for 15 mins followed by NECA addition measured after 15 mins by HTRF assay; type: functional, cell-based
T1 sequence (whole entry): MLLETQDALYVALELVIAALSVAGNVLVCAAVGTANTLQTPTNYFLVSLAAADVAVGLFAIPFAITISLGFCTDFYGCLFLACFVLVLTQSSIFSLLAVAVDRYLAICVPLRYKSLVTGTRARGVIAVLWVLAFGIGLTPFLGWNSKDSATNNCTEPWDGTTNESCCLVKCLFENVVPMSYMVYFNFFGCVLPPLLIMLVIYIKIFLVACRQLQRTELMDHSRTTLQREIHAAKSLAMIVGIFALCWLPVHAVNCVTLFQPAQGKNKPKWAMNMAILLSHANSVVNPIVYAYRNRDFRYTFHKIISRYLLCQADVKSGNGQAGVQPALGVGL
Method in brief: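 HTRF cAMP functional assay on the human receptor isoform, run in triplicate at 12 concentrations with a top concentration of 10 µM, in two independent experiments. Inhibition at 10 µM is recorded where no Ki could be derived.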

[3] = Cmax in Wistar rat at 10 mg/kg, po administered via gavage by LC-MS/MS analysis; type: ADME, organism-based; set-up: dose 10 mg/kg, route oral; details: in vivo
Method in brief: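 Male Wistar rats, n = 4; oral dose 10 mg/kg as suspension in 1% Tween 80 with 0.5% w/v NaCMC; values are means.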

[4] = biological target: hERG (Homo sapiens, UniProt Q12809); test: Inhibition of human ERG at 10 uM relative to control
[5] = biological target: Cytochrome P450 3A4 (Homo sapiens, UniProt P08684); test: Inhibition of CYP3A4 (unknown origin); type: ADME
[6] = test system: HepG2; test: Cytotoxicity against human HepG2 cells after 24 hrs by MTT assay; type: cell-based; details: HepG2, 24 h
[7] = Permeability across apical to basolateral side in human Caco2 cells; type: ADME, cell-based; details: caco-2
[8] = Protein binding in mouse plasma; type: ADME, cell-free; details: read-out: PPB (converted)

Chain of hERG (Q12809 whole entry): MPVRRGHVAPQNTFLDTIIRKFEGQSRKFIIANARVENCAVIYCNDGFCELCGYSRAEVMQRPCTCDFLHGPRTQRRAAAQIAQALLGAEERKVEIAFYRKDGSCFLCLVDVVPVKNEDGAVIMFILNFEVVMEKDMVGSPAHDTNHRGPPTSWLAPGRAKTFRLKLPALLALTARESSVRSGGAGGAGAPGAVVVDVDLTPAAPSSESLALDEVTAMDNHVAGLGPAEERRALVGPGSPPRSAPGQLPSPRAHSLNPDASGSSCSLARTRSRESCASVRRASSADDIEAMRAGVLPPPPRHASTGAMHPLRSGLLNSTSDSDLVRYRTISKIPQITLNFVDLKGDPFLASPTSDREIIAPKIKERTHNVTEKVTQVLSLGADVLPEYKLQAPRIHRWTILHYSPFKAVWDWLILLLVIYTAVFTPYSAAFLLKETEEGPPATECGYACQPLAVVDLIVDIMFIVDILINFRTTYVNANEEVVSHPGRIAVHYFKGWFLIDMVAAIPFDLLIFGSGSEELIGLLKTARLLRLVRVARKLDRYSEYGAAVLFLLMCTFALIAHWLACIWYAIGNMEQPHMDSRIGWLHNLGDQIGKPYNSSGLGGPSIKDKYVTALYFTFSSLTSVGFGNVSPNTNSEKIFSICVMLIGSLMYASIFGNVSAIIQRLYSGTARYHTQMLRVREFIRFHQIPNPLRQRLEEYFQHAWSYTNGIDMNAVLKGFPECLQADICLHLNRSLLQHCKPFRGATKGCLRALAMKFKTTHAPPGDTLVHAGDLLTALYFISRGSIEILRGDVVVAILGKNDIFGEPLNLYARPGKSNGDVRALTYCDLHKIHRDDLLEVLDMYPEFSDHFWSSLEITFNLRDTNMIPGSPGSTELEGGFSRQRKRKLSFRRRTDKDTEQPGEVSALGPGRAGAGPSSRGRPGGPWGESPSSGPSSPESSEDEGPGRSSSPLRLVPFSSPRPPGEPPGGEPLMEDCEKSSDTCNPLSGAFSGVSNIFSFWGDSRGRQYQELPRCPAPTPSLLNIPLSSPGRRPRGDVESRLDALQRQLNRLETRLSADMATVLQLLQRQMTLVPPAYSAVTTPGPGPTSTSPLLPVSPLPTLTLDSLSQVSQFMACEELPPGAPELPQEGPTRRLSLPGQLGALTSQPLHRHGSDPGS
Chain of Cytochrome P450 3A4 (P08684 whole entry): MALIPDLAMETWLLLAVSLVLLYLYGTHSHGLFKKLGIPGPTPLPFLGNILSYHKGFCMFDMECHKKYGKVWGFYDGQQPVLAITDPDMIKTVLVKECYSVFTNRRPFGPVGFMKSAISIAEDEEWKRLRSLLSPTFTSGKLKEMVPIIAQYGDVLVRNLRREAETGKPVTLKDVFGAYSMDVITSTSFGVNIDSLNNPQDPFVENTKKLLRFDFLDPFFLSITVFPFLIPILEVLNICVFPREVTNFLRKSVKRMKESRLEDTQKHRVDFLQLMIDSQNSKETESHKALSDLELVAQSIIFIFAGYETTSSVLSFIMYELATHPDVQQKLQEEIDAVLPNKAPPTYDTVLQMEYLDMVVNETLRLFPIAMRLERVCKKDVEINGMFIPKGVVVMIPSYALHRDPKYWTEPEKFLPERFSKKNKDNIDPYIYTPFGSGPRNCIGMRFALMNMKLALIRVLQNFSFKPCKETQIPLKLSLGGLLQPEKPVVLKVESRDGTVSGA

Kp [1]: 0.38 | inhibition [2]: < 50% | Cmax [3]: 600 nM | IC50 [5]: > 10 µM | permeability [7]: Permeable | fraction unbound [8]: 0.49
SMILES: COCCOc1ccc(N2CCN(CCn3c(=O)n(C)c4c3nc(N)n3nc(-c5nccs5)nc43)CC2)cc1F
inhibition at 10 µM [4]: 38% | IC50 [6]: > 30 µM
